In the library only some 3.6% were active in any assay of this set; here they are far more common.
SR-BI DiI inh: mouse SR-BI HDL lipid transfer inhibition; inhibition, % at 12.5 µM; Q61009; 320,000 tested, 0.96% active; AID 488896; ldlA[mSR-BI] CHO cells, DiI-HDL uptake fluorescence, 3 h;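 active = mean replicate inhibition of at least 70% and a set share of replicates each scoring 70 or more; inconclusive = meets just one of the two criteria; inactive = fails both criteria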
Target sequence (Q61009 whole entry, looked up): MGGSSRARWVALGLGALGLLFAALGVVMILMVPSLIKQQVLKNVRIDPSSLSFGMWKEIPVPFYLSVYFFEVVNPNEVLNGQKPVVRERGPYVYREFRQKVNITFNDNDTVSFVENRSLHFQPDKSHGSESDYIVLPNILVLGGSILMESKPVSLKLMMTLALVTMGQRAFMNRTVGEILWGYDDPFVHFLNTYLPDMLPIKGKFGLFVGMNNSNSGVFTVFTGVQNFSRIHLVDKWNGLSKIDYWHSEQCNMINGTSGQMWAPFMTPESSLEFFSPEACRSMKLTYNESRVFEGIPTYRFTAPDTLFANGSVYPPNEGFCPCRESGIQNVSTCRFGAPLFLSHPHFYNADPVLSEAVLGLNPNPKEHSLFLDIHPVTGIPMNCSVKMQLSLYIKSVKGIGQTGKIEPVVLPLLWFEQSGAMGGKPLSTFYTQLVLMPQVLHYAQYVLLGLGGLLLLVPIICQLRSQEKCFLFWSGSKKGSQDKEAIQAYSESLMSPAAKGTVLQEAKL
Wnt bcat act: activators of Wnt/beta-catenin signaling; activation, % at 9.35 µM; Wnt/beta-catenin reporter cell assay, activator, plate reader; 300,000 tested, 1.2% active; in the data active = activation above about 30%, passing the limit was not always enough; inconclusive = no clear call, values can overlap the other calls
SR-BI DiI-HDL act: SR-BI HDL lipid transfer activation. CHO ldlA[mSR-BI] cells, DiI-HDL uptake fluorescence, 3 h; 100 = double the neutral-control signal. activation, % at 12.5 µM. 320,000 tested, 0.096% active;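 active = mean replicate activation of at least 60% and every replicate at or above 60%; inconclusive = mean or all-replicate condition met, but not both; inactive = mean below 60% and not all replicates reaching 60%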
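material = CHO ldlA[mSR-BI] cells | medium = Ham's F12 with 0.5% BSA, HEPES 25 mM, pH 7.4 | reagent = fluorescent DiI-HDL, 10 µg/mL final | compound dosing = single-point compound dose | incubation = 3 h, 37 °C | measured by = bottom-read fluorescence, 550/595 nm | measure = HDL uptake via cellular fluorescence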
MITF TRPM1 HTS: MITF TRPM1 promoter activation in melanoma cells | SK-MEL-5 TRPM1-promoter luciferase, 24 h; % of positive control, neutral wells = 0 | activation, % at 12.5 µM | 300,000 tested, 0.75% active | AID 588334;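 active = mean activation of at least 80% with every replicate also reaching 80%; inconclusive = mean reaches 80% but some replicate falls short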
HSF1 activator: increases HSF-1 driven luciferase reporter signal; NIH3T3-HGL HSF-1 luciferase reporter, MG132, 8 h; 100% = twice DMSO control signal; activation, % at 9 µM; 300,000 tested, 1.7% active;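 active = mean replicate activation of at least 50% with a set share of replicates each reaching 50%; inconclusive = only one of those two conditions met; inactive = mean below 50% and too few replicates reaching it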
Each line names hits and unclear results; the compound was inactive in the other large screens.

O=C(c1ccc2c3n(nc2c1)-c1ccc(Cl)cc1CO3)N1CCOCC1	Wnt bcat act 33, MITF TRPM1 HTS 126
O=C(OCc1ccccc1)N1CCN(C(c2ccnc3ccccc23)c2nnnn2-c2ccc3c(c2)OCCO3)CC1 (configuration not stated)	none (no result: SR-BI DiI inh, SR-BI DiI-HDL act, MITF TRPM1 HTS, HSF1 activator)
C/C(=N\NC(=O)c1cccs1)c1cccnc1	none
CC(=O)c1c(C)[nH]c(C(=O)OCC(=O)Nc2cccc(S(=O)(=O)N3CCCC3)c2)c1C	none
CC(=O)Nc1cccc(-c2ccnc3c2CC(C)(C(=O)NCCC(F)(F)F)O3)c1 (configuration not stated)	none (no result: SR-BI DiI inh, SR-BI DiI-HDL act, MITF TRPM1 HTS, HSF1 activator)
CCN(CC)C(=O)C1=C(C)N(Cc2ccc(C(C)(C)C)cc2)C(=O)C(CC(=O)NCCCN(C)C)C1 (configuration not stated)	none (no result: SR-BI DiI inh, SR-BI DiI-HDL act, MITF TRPM1 HTS, HSF1 activator)
COc1ccc(-n2c(CSc3ccc(Cl)cc3)n[nH]c2=S)cc1	none (no result: SR-BI DiI inh, SR-BI DiI-HDL act, MITF TRPM1 HTS, HSF1 activator)
O=C(N/N=C/c1ccc(OC(=O)c2ccccc2)cc1)c1cccc(O)c1	Wnt bcat act 47
C[C@H](O)[C@@H]1C(=O)N2CCc3c([nH]c4cccc(-c5ccccc5)c34)[C@@H]2C[C@@H]1N(C)C(=O)Nc1ccccc1	none (no result: SR-BI DiI inh, SR-BI DiI-HDL act, MITF TRPM1 HTS, HSF1 activator)
CCOc1ccc(NC(=O)CN(C)C(=O)c2c(C)nn(-c3ccc(F)cc3)c2Cl)cc1OCC	SR-BI DiI inh 83
Cc1ccc(C(=O)NN=CC(=O)c2ccccc2)c(C)c1	Wnt bcat act 34 (no result: HSF1 activator)
Cc1cccc(NC(=O)/C(C#N)=C/c2ccccc2Cl)n1	none
O=C(NC(=S)Nc1cccnc1Cl)c1ccc(F)cc1	Wnt bcat act 37
O=C(CCCn1c(=O)oc2ccccc21)Nc1ccccc1	none (no result: HSF1 activator)
Cc1ccc(OCCN2C(=O)c3ccccc3C2=O)cc1	none (no result: Wnt bcat act)
Cc1ccc(NCCCn2cnc3c(OCc4ccccc4)ncnc32)cc1C	none (no result: HSF1 activator)
CCOC(=O)C(CC(=O)c1ccccc1)CC(=O)c1ccccc1	MITF TRPM1 HTS 87
CC1(C(=O)NS(=O)(=O)c2ccccc2)CCN1C(=O)c1ccc(C2CCCCC2)cc1 (configuration not stated)	none (no result: SR-BI DiI inh, SR-BI DiI-HDL act, MITF TRPM1 HTS, HSF1 activator)
O=C(Nc1ccc(F)cc1)C(CCc1ccccc1)N1CCN(c2ccncc2)CC1 (configuration not stated)	none (no result: SR-BI DiI inh, SR-BI DiI-HDL act, MITF TRPM1 HTS, HSF1 activator)
C/C(=C\C(=O)c1ccccc1)NNC(=O)c1ccc(Cl)cc1	SR-BI DiI inh 91 (no result: MITF TRPM1 HTS)
Cc1cccc(-n2c(SCC(=O)NCC3CCCO3)nc3ccccc3c2=O)c1C (configuration not stated)	none (no result: HSF1 activator)
CC(=O)NC(c1cccc(F)c1)c1nc(-c2ccc(N(C)C)cc2)cs1 (configuration not stated)	none (no result: SR-BI DiI inh, SR-BI DiI-HDL act, MITF TRPM1 HTS, HSF1 activator)
Nc1nonc1-n1nnc(C(=O)N/N=C/c2ccccc2F)c1-c1cccs1	SR-BI DiI inh 74
CN(C)CCCNC(=O)c1cc2sc3ccccc3c2s1	none
COc1ccccc1N/C(=N/S(=O)(=O)c1ccc(C)cc1)c1ccccc1	none (no result: HSF1 activator)
Cc1ccc(C(=O)Cc2cc3ccccc3oc2=O)c(C)c1	HSF1 activator 85
CCOC(=O)COc1ccc2ccccc2c1/C=C/[N+](=O)[O-]	HSF1 activator 177
C#CCN1CC(COc2ccccc2)Oc2cccc(Oc3ccc(OC)cc3)c2S1(=O)=O (configuration not stated)	none (no result: SR-BI DiI inh, SR-BI DiI-HDL act, MITF TRPM1 HTS, HSF1 activator)
COc1ccc(CCNC(=O)C2CCCN(Cc3nc(-c4ccccc4C)oc3C)C2)cc1OC (configuration not stated)	HSF1 activator 72 (no result: Wnt bcat act)
O=C(OCC(=O)N1CCc2ccccc2C1)c1c(F)cccc1Cl	Wnt bcat act 55, MITF TRPM1 HTS 115 (no result: HSF1 activator)
O=C(NNc1ccccc1)OCc1ccccc1	none (no result: SR-BI DiI inh, SR-BI DiI-HDL act, MITF TRPM1 HTS, HSF1 activator)
CSc1nc2ccccc2n1CC(=O)Nc1ccccc1	none (no result: Wnt bcat act)
Cc1cccc(-c2noc(-c3csc([C@@H]4C[C@H](O)[C@@H](CO)O4)n3)n2)c1	Wnt bcat act 46.2 (no result: SR-BI DiI inh, SR-BI DiI-HDL act, MITF TRPM1 HTS, HSF1 activator)
Cn1c(/C=C/c2ccc([N+](=O)[O-])o2)nc2ccccc2c1=O	HSF1 activator 62 (no result: Wnt bcat act)
COc1cc(Cl)ccc1OCc1cc(C(=O)NC(C)Cc2cnccn2)no1 (configuration not stated)	Wnt bcat act 47, MITF TRPM1 HTS 88, HSF1 activator 59
Nc1nonc1C(=O)N/N=C\c1cc2c(cc1Cl)OCO2	none (no result: HSF1 activator)
COC(=O)c1ccc(/C=C/c2c(-c3ccsc3)sc3ccccc23)cc1	SR-BI DiI inh 79
CCN(c1ccccc1)S(=O)(=O)c1cccc(C(=O)N(C)CC(=O)Nc2ccc(F)c(F)c2F)c1	none (no result: HSF1 activator)
CN(N=Nc1ccccc1C(=O)O)C1CCCCC1	Wnt bcat act 38.0 (no result: SR-BI DiI inh, SR-BI DiI-HDL act, MITF TRPM1 HTS, HSF1 activator)
Cc1cccc(S(=O)(=O)NC(=O)C2(C)CCN2C(=O)c2cccc(F)c2)c1 (configuration not stated)	none (no result: SR-BI DiI inh, SR-BI DiI-HDL act, MITF TRPM1 HTS, HSF1 activator)
CC(=O)c1c(C)nc(Nc2nc3ccccc3s2)nc1C	Wnt bcat act 38 (no result: SR-BI DiI inh, SR-BI DiI-HDL act, MITF TRPM1 HTS)
O=C(O)/C=C/c1ccccc1Oc1ccccc1	none (no result: Wnt bcat act, MITF TRPM1 HTS)
COc1ccc(-c2cc(C(=O)N3CCCCCC3)c3ccccc3n2)cc1	SR-BI DiI inh 75 (no result: HSF1 activator)
CCCCOc1ncnc2c1[nH]c1ccc(C)cc12	Wnt bcat act 43 (no result: SR-BI DiI inh, SR-BI DiI-HDL act, MITF TRPM1 HTS)
O=C(Nc1nc(-c2ccccn2)cs1)c1ccc(Cl)s1	HSF1 activator 223.2
Oc1ccc(C=NNc2ccccn2)c(O)c1	none (no result: HSF1 activator)
OC[C@@H]1CN(Cc2ccc(-c3ccccc3)cc2)C[C@H](n2cnc3c(NCc4ccncc4)ncnc32)O1	none (no result: SR-BI DiI inh, SR-BI DiI-HDL act, MITF TRPM1 HTS, HSF1 activator)
COc1ccc(N=NC2=C(O)CC(C)(C)CC2=O)c(OC)c1	none (no result: MITF TRPM1 HTS)
CC(=O)O[C@]1(C(C)=O)CC[C@H]2[C@@H]3C=CC4=CC(=O)C=C[C@]4(C)[C@H]3CC[C@@]21C	HSF1 activator 109.4
c1ccc(-c2ccc3ccccc3n2)cc1	Wnt bcat act 46.5 (no result: MITF TRPM1 HTS)
C[C@@H]1CN(C(=O)c2cc(COc3cccc(C(F)(F)F)c3)on2)C[C@H](C)O1	MITF TRPM1 HTS 103.0, HSF1 activator 94.7
COc1ccc(/C=N/NC(=O)c2cc3c(OC)ccc(OC)c3[nH]2)cc1O	none
O=C(Nc1ccccn1)c1ccc2ccccc2n1	HSF1 activator 74.3 (no result: SR-BI DiI inh, Wnt bcat act, SR-BI DiI-HDL act)
CCOC(=O)[C@]12CCC=C1N(Cc1ccccc1)C(=O)[C@H](CC(=O)NCCCN1CCCC1=O)C2	none (no result: SR-BI DiI inh, SR-BI DiI-HDL act, MITF TRPM1 HTS, HSF1 activator)
O=C(NC1CCCC1)c1cc(-c2ccccc2O)on1	MITF TRPM1 HTS 106.0, HSF1 activator inconclusive
CN(c1cccc(NC(=O)CN(c2ccc(C34CC5CC(CC(C5)C3)C4)cc2)S(C)(=O)=O)c1)S(C)(=O)=O	SR-BI DiI-HDL act 76 (no result: Wnt bcat act)
CC(C)OC(=O)N(C)C[C@H]1OCc2cnnn2CCCC(=O)N([C@H](C)CO)C[C@H]1C	none (no result: SR-BI DiI inh, SR-BI DiI-HDL act, MITF TRPM1 HTS, HSF1 activator)
O=C(N/N=C/c1ccc[nH]1)c1sc2ccccc2c1Cl	SR-BI DiI inh 75
CCCCOCCCNC(=O)C[C@@H]1C[C@@]2(C(=O)OCC)CCC=C2N(CCC2=CCCCC2)C1=O	none (no result: SR-BI DiI inh, SR-BI DiI-HDL act, MITF TRPM1 HTS, HSF1 activator)
Cc1cccc(C2c3[nH]c4ccccc4c3CCN2Cc2cnn(-c3ccc(F)cc3)c2)n1 (configuration not stated)	HSF1 activator 56.0
CC[C@]12C(=O)N(C)C[C@H]([C@@H]3C(=O)N(Cc4ccccc4)C(=O)[C@@H]31)N2C(=O)c1ccc(Br)cc1	none (no result: HSF1 activator)
Nc1c(C(=O)N2CCCC2)sc2nc(-c3ccccc3)ccc12	Wnt bcat act 49, MITF TRPM1 HTS 103
Cc1cccc(NC(=O)/C(C#N)=C/c2ccccc2O)n1	MITF TRPM1 HTS inconclusive, HSF1 activator 77

Compound activity: PubChem, Broad Institute
